{"data": "Measured values from different studies", "target": "Ephrin type-A receptor 2 (EPHA2, Homo sapiens, UniProt P29317)", "note": "Each line is one published result; the experiments were not run side by side."}
{"Compound": "O=C(c1ccc(Nc2ncc(Cl)c(-c3cc4ccccc4s3)n2)cc1)N1CCC(N2CCCC2)CC1", "observed": "binding", "technique": "competition with immobilised ligand", "tested at": "1 µM", "remaining binding [%]": 60}
{"Compound": "C[C@@H]1CN(c2ccc3ncc(-c4ccc5[nH]nc(C6CC6)c5c4)n3n2)C[C@H](C)O1", "observed": "binding", "technique": "competition with immobilised ligand", "tested at": "0.5 µM", "remaining binding [%]": 100}
{"Compound": "Cc1cnn2ncc(-c3ccnc(N(C)C)n3)c2c1", "observed": "binding", "tested at": "1 µM", "remaining binding [%]": 95}
{"Compound": "O=C(NCCCN1CCOCC1)c1ccc(Nc2nccc(-c3cc4ccccc4s3)n2)cc1", "observed": "binding", "technique": "competition with immobilised ligand", "tested at": "1 µM", "remaining binding [%]": 72}
{"Compound": "C[C@H](c1ccnc(Nc2nc3ccc(-c4cc(N(C)C)ncn4)cc3[nH]2)c1)N1CCN(C(=O)CC(F)(F)F)CC1", "observed": "cell-free assay", "technique": "competition with immobilised ligand", "tested at": "0.1 µM", "remaining binding [%]": 100}
{"Compound": "F[C@@H]1CCN(c2nccc(-c3cnn4ncccc34)n2)C1", "observed": "binding", "tested at": "1 µM", "remaining binding [%]": 100}
{"Compound": "Cn1nc(C(=O)NCc2ccc(C(=O)O)cc2)cc1-c1ccc2[nH]ccc2c1", "observed": "cell-free assay", "technique": "competition with immobilised ligand", "tested at": "0.1 µM", "remaining binding [%]": 95}
{"Compound": "CN(C)c1nccc(-c2cnc3ncccn23)n1", "observed": "binding", "tested at": "1 µM", "remaining binding [%]": 100}
{"Compound": "COc1cnc(Nc2cccc(S(N)(=O)=O)c2)nc1N1CCN(c2ccccc2)C(=O)C1", "observed": "binding", "technique": "competition with immobilised ligand", "tested at": "1 µM", "remaining binding [%]": 99}
{"Compound": "C[C@@H](c1ccc(-n2cnc3c(N)ncnc32)cc1)N1CCc2nn(C)c(Cc3ccccc3)c2C1=O", "observed": "binding", "technique": "competition with immobilised ligand", "tested at": "0.1 µM", "remaining binding [%]": 100}
{"Compound": "CO[C@@H](C)c1c(Nc2ccc([C@H](N(C)C(=O)C3CCS(=O)(=O)CC3)C(F)(F)F)cc2)cnc2cc(Cl)nn12", "observed": "cell-free assay", "technique": "competition with immobilised ligand", "tested at": "1 µM", "remaining binding [%]": 100}
{"Compound": "Cc1cnc(Nc2ccc(C(=O)N3CCC(N4CCCC4)CC3)cc2)nc1-c1cc2ccccc2s1", "observed": "binding", "technique": "competition with immobilised ligand", "tested at": "1 µM", "remaining binding [%]": 26}
{"Compound": "C[C@@H]1CN(c2cc(-c3n[nH]c4ccc(OC5(C)CC5)cc34)ncn2)C[C@H](C)O1", "observed": "cell-free assay", "technique": "competition with immobilised ligand", "tested at": "0.1 µM", "remaining binding [%]": 72}
{"Compound": "N[C@H]1CCN(c2nccc(-c3cnn4ncccc34)n2)C1", "observed": "binding", "tested at": "1 µM", "remaining binding [%]": 87}
{"Compound": "CCOCCn1cc(C(=O)Nc2ccc(-n3nc(-c4cccnc4)cc3C(F)(F)F)cn2)ccc1=O", "observed": "cell-free assay", "technique": "competition with immobilised ligand", "tested at": "1 µM", "remaining binding [%]": 93}
{"Compound": "COc1ccnn2ncc(-c3ccnc(N(C)C)n3)c12", "observed": "binding", "tested at": "1 µM", "remaining binding [%]": 100}
{"Compound": "Cc1nc(C2CCN(C(=O)c3ccc(OC(F)(F)F)cc3N)CC2)c2ncc(N3CCN(C)CC3)cc2n1", "observed": "cell-free assay", "technique": "competition with immobilised ligand", "tested at": "1 µM", "remaining binding [%]": 100}
{"Compound": "FC(F)(F)Oc1cccc(-c2cnc3ccc(-c4ccncc4)nn23)c1", "observed": "cell-free assay", "technique": "competition with immobilised ligand", "tested at": "5 µM", "remaining binding [%]": 80}
{"Compound": "O=C(Nc1c[nH]nc1C(=O)NC1CCNCC1)c1cc(F)cc(F)c1", "observed": "binding", "technique": "competition with immobilised ligand", "tested at": "1 µM", "remaining binding [%]": 100}
{"Compound": "COc1ncc2cc3ccccc3nc2c1C#N", "observed": "cell-free assay", "technique": "competition with immobilised ligand", "tested at": "5 µM", "remaining binding [%]": 96}
{"Compound": "C[C@@H]1CCN(c2nccc(-c3cnn4ncccc34)n2)C1", "observed": "binding", "tested at": "1 µM", "remaining binding [%]": 93}
{"Compound": "CN(C)C(=O)Cn1cc(-c2nc([C@@](C)(c3ccc(-c4cnc(N)nc4)cc3)C3CC3)no2)cn1", "observed": "cell-free assay", "technique": "competition with immobilised ligand", "tested at": "1 µM", "remaining binding [%]": 100}
{"Compound": "CN(c1nccc(-c2cnn3ncccc23)n1)C1CC1", "observed": "binding", "tested at": "1 µM", "remaining binding [%]": 99}
{"Compound": "Nc1cnc(N2CCc3cc(S(=O)(=O)Nc4c(F)cc(Cl)cc4F)cc(N4CCCC4=O)c32)nc1", "observed": "cell-free assay", "technique": "competition with immobilised ligand", "tested at": "1 µM", "remaining binding [%]": 100}
{"Compound": "c1cncc(-c2cccc(Nc3nccc(NC4CCCCC4)n3)c2)c1", "observed": "binding", "technique": "competition with immobilised ligand", "tested at": "10 µM", "remaining binding [%]": 83}
